In ChEMBL document CHEMBL1140697, “Synthesis and evaluation in monkey of two sensitive 11C-labeled aryloxyanilide ligands for imaging brain peripheral benzodiazepine receptors in vivo” (J Med Chem, 2008):

Key:
[1] = target: D(4) dopamine receptor (Homo sapiens) (UniProt P21917); test: Binding affinity to dopamine receptor D4 at 10 uM; details: tested as the 11C-labelled form
How it was run: (§1)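 Run through the NIMH Psychoactive Drug Screening Program (PDSP) broad receptor screen. The test ligand was used at 10 µM, and the read-out was percent displacement of the reference radioligand from each site.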

[2] = target: Beta-2 adrenergic receptor (Homo sapiens) (UniProt P07550); test: Binding affinity to adrenergic beta-2 at 10 uM; details: tested as the 11C-labelled form; how it was run: as §1
[3] = target: Sodium-dependent serotonin transporter (Homo sapiens) (UniProt P31645); test: Binding affinity to SERT receptor at 10 uM; details: tested as the 11C-labelled form; how it was run: as §1
[4] = target: Histamine H2 receptor (Homo sapiens) (UniProt P25021); test: Binding affinity to histamine H2 receptor at 10 uM; details: tested as the 11C-labelled form; how it was run: as §1
[5] = target: Alpha-1B adrenergic receptor (Homo sapiens) (UniProt P35368); test: Binding affinity to adrenergic alpha-1B at 10 uM; details: tested as the 11C-labelled form; how it was run: as §1
[6] = target: Histamine H4 receptor (Homo sapiens) (UniProt Q9H3N8); test: Binding affinity to histamine H4 receptor at 10 uM; details: tested as the 11C-labelled form; how it was run: as §1
[7] = target: 5-hydroxytryptamine receptor 6 (Homo sapiens) (UniProt P50406); test: Binding affinity to 5HT6 at 10 uM; details: tested as the 11C-labelled form; how it was run: as §1
[8] = target: Histamine H3 receptor (Homo sapiens) (UniProt Q9Y5N1); test: Binding affinity to histamine H3 receptor at 10 uM; details: tested as the 11C-labelled form; how it was run: as §1
[9] = target: Histamine H1 receptor (Homo sapiens) (UniProt P35367); test: Binding affinity to histamine H1 receptor at 10 uM; details: tested as the 11C-labelled form; how it was run: as §1
[10] = target: Sodium-dependent noradrenaline transporter (Homo sapiens) (UniProt P23975); test: Binding affinity to NET receptor at 10 uM; details: tested as the 11C-labelled form; how it was run: as §1
[11] = target: 5-hydroxytryptamine receptor 2B (Homo sapiens) (UniProt P41595); test: Binding affinity to 5HT2B at 10 uM; details: tested as the 11C-labelled form; how it was run: as §1
[12] = target: Alpha-2B adrenergic receptor (Homo sapiens) (UniProt P18089); test: Binding affinity to adrenergic alpha-2B at 10 uM; details: tested as the 11C-labelled form; how it was run: as §1
[13] = target: D(1A) dopamine receptor (Homo sapiens) (UniProt P21728); test: Binding affinity to dopamine receptor D1 at 10 uM; details: tested as the 11C-labelled form; how it was run: as §1
[14] = target: D(3) dopamine receptor (Homo sapiens) (UniProt P35462); test: Binding affinity to dopamine receptor D3 at 10 uM; details: tested as the 11C-labelled form; how it was run: as §1
[15] = target: 5-hydroxytryptamine receptor 2A (Homo sapiens) (UniProt P28223); test: Binding affinity to 5HT2A at 10 uM; details: tested as the 11C-labelled form; how it was run: as §1
[16] = target: Sodium-dependent dopamine transporter (Homo sapiens) (UniProt Q01959); test: Binding affinity to DAT receptor at 10 uM; details: tested as the 11C-labelled form; how it was run: as §1
[17] = target: 5-hydroxytryptamine receptor 1D (Homo sapiens) (UniProt P28221); test: Binding affinity to 5HT1D at 10 uM; details: tested as the 11C-labelled form; how it was run: as §1
[18] = target: Muscarinic acetylcholine receptor M5 (Homo sapiens) (UniProt P08912); test: Binding affinity to muscarinic receptor M5 receptor at 10 uM; details: tested as the 11C-labelled form; how it was run: as §1
[19] = target: 5-hydroxytryptamine receptor 1E (Homo sapiens) (UniProt P28566); test: Binding affinity to 5HT1E at 10 uM; details: tested as the 11C-labelled form; how it was run: as §1
[20] = target: Alpha-1A adrenergic receptor (Homo sapiens) (UniProt P35348); test: Binding affinity to adrenergic alpha-1A at 10 uM; details: tested as the 11C-labelled form; how it was run: as §1
[21] = target: 5-hydroxytryptamine receptor 1A (Homo sapiens) (UniProt P08908); test: Binding affinity to 5HT1A at 10 uM; details: tested as the 11C-labelled form; how it was run: as §1
[22] = target: D(2) dopamine receptor (Homo sapiens) (UniProt P14416); test: Binding affinity to dopamine receptor D2 at 10 uM; details: tested as the 11C-labelled form; how it was run: as §1
[23] = target: Alpha-2C adrenergic receptor (Homo sapiens) (UniProt P18825); test: Binding affinity to adrenergic alpha-2C at 10 uM; details: tested as the 11C-labelled form; how it was run: as §1
[24] = target: Beta-1 adrenergic receptor (Homo sapiens) (UniProt P08588); test: Binding affinity to adrenergic […] at 10 uM; details: tested as the 11C-labelled form; how it was run: as §1
[25] = target: 5-hydroxytryptamine receptor 5A (Homo sapiens) (UniProt P47898); test: Binding affinity to 5HT5A at 10 uM; details: tested as the 11C-labelled form; how it was run: as §1
[26] = target: Muscarinic acetylcholine receptor M2 (Homo sapiens) (UniProt P08172); test: Binding affinity to muscarinic receptor M2 receptor at 10 uM; details: tested as the 11C-labelled form; how it was run: as §1
[27] = target: 5-hydroxytryptamine receptor 1B (Homo sapiens) (UniProt P28222); test: Binding affinity to 5HT1B at 10 uM; details: tested as the 11C-labelled form; how it was run: as §1
[28] = target: 5-hydroxytryptamine receptor 2C (Homo sapiens) (UniProt P28335); test: Binding affinity to 5HT2C at 10 uM; details: tested as the 11C-labelled form; how it was run: as §1
[29] = target: Beta-3 adrenergic receptor (Homo sapiens) (UniProt P13945); test: Binding affinity to adrenergic beta-3 at 10 uM; details: tested as the 11C-labelled form; how it was run: as §1
[30] = target: 5-hydroxytryptamine receptor 3A (Homo sapiens) (UniProt P46098); test: Binding affinity to 5HT3 at 10 uM; details: tested as the 11C-labelled form; how it was run: as §1
[31] = target: 5-hydroxytryptamine receptor 7 (Homo sapiens) (UniProt P34969); test: Binding affinity to 5HT7 at 10 uM; details: tested as the 11C-labelled form; how it was run: as §1
[32] = target: Alpha-2A adrenergic receptor (Homo sapiens) (UniProt P08913); test: Binding affinity to adrenergic alpha-2A at 10 uM; details: tested as the 11C-labelled form; how it was run: as §1
[33] = Stability in monkey whole blood >30 mins; type: ADME, tissue-based, Macaca mulatta; details: rhesus monkey, read-out: Stability
How it was run: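 The radioligand was incubated with monkey blood for >30 min. Radioactivity extracted from the plasma was analysed by radio-HPLC to give the percentage of unchanged radioligand, reported as mean ± SD.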

[34] = Lipophilicity, log D of the compound; type: physicochemical; details: octanol/water
How it was run: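 The ¹¹C-ligand (~300 µCi) in saline with 5% ethanol was mixed with sodium phosphate buffer (0.15 M, pH 7.4). Six 1 mL aliquots were each vortexed 1 min with buffer-pre-equilibrated n-octanol, centrifuged 1 min, and 200 µL of each phase was γ-counted. Aqueous counts were corrected by radio-HPLC for the unchanged fraction. LogD = log(cpm octanol/corrected cpm aqueous); mean ± SD of six determinations.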

Translocator protein [35] = target: Translocator protein (Homo sapiens, UniProt P30536); test: Binding affinity to PBR in human mitochondrial tissue
Plasma [36] = test: Drug level in rhesus monkey plasma; type: ADME, cell-free, Macaca mulatta
Plasma [37] = test: Drug level in rhesus monkey plasma assessed as cell distribution; type: ADME, cell-free, Macaca mulatta
Translocator protein [38] = target: Translocator protein (Rattus norvegicus, UniProt P16257); test: Binding affinity to PBR in Sprague-Dawley rat mitochondrial tissue
[39] = Binding affinity to PBR in rhesus monkey mitochondrial tissue; design: species or system Macaca mulatta
How it was run: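 Mitochondrial fractions (rat, rhesus monkey or human) were incubated with [³H]PK 11195 (0.38 nM final) and eight test-ligand concentrations for 2 h at 4 °C. Samples were filtered on PEI-presoaked GF/B filters, washed with ice-cold buffer and counted. Nonspecific binding was taken at the top inhibitor level (0.1–0.3 µM). Triplicate curves were run in two independent experiments. IC₅₀ was converted to K_i by Cheng–Prusoff, using K_D from homologous PK 11195 displacement.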

[40] = Biodistribution in rhesus monkey plasma free fraction of blood; type: ADME, organism-based, Macaca mulatta
[41] = Stability in sodium phosphate buffer at pH 7.4 after 2.5 hrs; type: physicochemical; details: read-out: Stability
How it was run: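 Radioligand stored in 0.15 M sodium phosphate buffer, pH 7.4, for 2.5 h; radiochemical stability measured by radio-HPLC as percent of radioactivity remaining as unchanged radioligand; n = 4.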

Plasma [42] = test: Biodistribution in rat plasma at 1.43 mCi, iv after 30 mins; type: ADME, organism-based; details: in vivo, 0.5 h
How it was run: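 Rats received the ¹¹C-radioligand iv with varying carrier mass (µg/kg) and were sampled 30 min later. Plasma and brain homogenate were extracted into acetonitrile and analysed by reverse-phase radio-HPLC (C18; MeOH/H₂O/Et₃N, 1.5 mL/min), reporting % radioactivity as unchanged radioligand. Extraction recovery was recorded. Replicate HPLC analyses were run on one sample per rat.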

Alpha-2C adrenergic receptor (Homo sapiens), sequence (P18825 whole entry): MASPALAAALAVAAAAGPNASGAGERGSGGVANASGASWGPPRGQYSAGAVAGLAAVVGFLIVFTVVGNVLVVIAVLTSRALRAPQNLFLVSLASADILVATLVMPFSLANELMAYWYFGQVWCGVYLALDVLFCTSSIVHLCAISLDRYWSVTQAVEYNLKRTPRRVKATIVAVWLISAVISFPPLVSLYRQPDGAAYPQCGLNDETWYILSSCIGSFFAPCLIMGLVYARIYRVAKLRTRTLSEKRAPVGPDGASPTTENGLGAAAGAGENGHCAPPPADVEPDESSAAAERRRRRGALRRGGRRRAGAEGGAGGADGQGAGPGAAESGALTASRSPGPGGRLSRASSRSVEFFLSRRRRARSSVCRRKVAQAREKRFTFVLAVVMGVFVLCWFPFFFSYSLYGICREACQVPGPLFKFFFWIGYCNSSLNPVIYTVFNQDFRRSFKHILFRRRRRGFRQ
5-hydroxytryptamine receptor 6 (Homo sapiens), sequence (P50406 whole entry): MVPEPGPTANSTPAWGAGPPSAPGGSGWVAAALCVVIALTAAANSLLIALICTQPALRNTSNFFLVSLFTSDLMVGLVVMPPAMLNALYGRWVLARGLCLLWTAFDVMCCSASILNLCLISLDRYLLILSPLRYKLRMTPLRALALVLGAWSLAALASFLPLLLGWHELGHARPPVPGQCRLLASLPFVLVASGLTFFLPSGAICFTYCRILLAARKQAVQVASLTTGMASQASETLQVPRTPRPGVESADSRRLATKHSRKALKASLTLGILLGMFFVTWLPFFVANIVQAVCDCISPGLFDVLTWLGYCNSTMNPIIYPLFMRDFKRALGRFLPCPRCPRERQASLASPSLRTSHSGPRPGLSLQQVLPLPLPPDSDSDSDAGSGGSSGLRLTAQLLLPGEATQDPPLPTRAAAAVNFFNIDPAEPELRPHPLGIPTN
5-hydroxytryptamine receptor 5A (Homo sapiens), sequence (P47898 whole entry): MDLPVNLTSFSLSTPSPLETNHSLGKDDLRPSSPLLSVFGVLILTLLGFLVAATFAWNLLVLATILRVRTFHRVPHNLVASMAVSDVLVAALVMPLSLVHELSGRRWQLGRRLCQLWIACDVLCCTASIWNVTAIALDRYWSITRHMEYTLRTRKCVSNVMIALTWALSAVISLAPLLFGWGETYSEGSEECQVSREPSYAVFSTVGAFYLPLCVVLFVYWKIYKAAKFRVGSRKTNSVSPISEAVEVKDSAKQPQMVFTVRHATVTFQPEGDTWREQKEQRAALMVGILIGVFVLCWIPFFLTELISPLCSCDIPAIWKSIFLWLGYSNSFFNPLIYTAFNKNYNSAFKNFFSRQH
Histamine H4 receptor (Homo sapiens), sequence (Q9H3N8 whole entry): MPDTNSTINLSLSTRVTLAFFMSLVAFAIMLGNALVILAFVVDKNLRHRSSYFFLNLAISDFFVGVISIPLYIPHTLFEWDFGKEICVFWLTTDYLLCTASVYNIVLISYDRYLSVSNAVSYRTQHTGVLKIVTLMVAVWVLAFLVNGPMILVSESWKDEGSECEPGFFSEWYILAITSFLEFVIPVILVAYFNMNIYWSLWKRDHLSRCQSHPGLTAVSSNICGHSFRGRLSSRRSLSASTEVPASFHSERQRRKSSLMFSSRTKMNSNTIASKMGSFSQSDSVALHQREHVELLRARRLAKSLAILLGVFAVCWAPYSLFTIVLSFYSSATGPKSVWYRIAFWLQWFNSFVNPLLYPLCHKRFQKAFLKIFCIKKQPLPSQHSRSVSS
5-hydroxytryptamine receptor 7 (Homo sapiens), sequence (P34969 whole entry): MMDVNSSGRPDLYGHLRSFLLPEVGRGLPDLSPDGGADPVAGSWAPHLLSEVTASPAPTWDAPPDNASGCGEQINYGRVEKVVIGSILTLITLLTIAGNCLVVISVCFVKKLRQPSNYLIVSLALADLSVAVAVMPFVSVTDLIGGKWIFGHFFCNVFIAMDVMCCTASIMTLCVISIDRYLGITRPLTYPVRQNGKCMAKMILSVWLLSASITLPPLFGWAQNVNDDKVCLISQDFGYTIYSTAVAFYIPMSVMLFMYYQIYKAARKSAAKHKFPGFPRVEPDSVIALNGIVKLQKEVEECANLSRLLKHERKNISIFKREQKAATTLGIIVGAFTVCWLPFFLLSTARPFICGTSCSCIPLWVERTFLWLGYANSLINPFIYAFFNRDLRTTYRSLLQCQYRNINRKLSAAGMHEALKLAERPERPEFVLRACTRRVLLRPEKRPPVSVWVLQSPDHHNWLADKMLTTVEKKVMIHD
Beta-1 adrenergic receptor (Homo sapiens), sequence (P08588 whole entry, looked up): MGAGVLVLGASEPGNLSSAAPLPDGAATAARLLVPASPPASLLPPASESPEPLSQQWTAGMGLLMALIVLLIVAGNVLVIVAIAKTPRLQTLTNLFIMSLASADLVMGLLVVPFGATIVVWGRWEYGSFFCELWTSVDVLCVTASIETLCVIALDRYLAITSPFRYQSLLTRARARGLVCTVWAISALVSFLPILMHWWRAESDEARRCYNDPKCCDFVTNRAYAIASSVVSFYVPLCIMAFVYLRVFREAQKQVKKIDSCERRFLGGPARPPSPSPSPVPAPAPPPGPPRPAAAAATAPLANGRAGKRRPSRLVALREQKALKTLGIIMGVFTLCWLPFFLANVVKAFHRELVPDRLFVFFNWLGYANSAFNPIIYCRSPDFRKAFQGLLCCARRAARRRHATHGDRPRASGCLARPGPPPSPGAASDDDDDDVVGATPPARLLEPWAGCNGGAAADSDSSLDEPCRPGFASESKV
5-hydroxytryptamine receptor 1D (Homo sapiens), sequence (P28221 whole entry): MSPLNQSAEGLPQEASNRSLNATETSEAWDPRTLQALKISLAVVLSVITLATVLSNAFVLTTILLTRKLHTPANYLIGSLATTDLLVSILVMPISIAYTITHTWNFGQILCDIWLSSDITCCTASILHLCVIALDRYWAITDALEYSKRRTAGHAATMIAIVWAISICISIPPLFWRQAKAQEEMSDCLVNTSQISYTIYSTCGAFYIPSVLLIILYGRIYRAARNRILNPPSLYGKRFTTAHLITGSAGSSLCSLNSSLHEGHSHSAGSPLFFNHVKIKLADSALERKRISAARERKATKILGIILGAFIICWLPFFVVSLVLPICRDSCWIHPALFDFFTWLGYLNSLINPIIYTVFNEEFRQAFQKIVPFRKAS
5-hydroxytryptamine receptor 2B (Homo sapiens), sequence (P41595 whole entry): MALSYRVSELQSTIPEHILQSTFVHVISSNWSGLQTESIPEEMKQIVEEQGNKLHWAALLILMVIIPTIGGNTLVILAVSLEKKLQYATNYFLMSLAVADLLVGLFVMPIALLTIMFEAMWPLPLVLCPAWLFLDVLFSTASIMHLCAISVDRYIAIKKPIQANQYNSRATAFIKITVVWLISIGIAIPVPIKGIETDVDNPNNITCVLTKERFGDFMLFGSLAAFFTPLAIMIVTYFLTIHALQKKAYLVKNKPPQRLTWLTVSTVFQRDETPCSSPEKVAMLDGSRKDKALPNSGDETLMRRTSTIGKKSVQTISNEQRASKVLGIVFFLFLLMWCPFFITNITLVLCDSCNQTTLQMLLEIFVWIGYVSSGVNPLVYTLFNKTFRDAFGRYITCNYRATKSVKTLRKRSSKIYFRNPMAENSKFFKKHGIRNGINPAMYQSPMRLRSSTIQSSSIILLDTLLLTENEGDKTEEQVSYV
5-hydroxytryptamine receptor 2A (Homo sapiens), sequence (P28223 whole entry): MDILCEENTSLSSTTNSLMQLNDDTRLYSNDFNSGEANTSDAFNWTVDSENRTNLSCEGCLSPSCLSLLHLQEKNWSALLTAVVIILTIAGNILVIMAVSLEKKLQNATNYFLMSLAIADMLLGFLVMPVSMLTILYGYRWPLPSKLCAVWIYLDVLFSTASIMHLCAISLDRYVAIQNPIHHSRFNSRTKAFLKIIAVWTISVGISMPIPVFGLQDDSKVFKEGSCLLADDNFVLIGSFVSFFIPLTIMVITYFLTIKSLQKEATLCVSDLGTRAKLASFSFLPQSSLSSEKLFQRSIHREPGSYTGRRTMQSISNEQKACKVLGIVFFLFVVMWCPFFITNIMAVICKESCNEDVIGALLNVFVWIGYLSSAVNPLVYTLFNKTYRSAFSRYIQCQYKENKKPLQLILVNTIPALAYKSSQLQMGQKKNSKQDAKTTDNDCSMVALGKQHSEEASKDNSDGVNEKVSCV
Histamine H2 receptor (Homo sapiens), sequence (P25021 whole entry): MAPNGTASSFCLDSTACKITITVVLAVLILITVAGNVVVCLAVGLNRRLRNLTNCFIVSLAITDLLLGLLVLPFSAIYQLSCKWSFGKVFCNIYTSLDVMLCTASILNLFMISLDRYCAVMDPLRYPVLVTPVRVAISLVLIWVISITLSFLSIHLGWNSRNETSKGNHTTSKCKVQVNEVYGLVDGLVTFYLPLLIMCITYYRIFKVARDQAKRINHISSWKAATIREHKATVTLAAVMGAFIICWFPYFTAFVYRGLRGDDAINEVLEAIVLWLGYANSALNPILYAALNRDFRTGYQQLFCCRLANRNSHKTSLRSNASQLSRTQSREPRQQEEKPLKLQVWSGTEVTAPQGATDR
Alpha-1A adrenergic receptor (Homo sapiens), sequence (P35348 whole entry): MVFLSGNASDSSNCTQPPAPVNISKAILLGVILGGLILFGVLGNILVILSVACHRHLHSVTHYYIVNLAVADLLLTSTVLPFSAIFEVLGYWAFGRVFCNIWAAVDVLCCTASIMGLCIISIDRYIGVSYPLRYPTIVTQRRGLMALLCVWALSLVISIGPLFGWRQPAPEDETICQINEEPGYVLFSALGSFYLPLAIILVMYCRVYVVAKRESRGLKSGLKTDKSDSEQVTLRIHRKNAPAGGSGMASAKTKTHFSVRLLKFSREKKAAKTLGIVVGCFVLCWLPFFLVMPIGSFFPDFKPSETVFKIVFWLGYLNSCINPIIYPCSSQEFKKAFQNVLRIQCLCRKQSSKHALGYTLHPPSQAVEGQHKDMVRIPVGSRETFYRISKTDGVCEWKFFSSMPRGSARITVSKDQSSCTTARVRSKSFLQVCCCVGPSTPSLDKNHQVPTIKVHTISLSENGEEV
Translocator protein (Rattus norvegicus, UniProt P16257), sequence (P16257 whole entry, looked up): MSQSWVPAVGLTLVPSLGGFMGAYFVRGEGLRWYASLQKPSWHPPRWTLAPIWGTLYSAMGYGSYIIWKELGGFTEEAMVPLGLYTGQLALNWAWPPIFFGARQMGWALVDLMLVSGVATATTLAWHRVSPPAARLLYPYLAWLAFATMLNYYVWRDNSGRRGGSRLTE

## COc1ccccc1CN(C(C)=O)c1cnccc1Oc1ccccc1
[1]
  Activity: < 50%
[2]
  Activity: < 50%
[3]
  Activity: < 50%
[4]
  Activity: < 50%
[5]
  Activity: < 50%
[6]
  Activity: < 50%
[7]
  Activity: < 50%
[8]
  Activity: < 50%
[9]
  Activity: < 50%
[10]
  Activity: < 50%
[11]
  Activity: < 50%
[12]
  Activity: < 50%
[13]
  Activity: < 50%
[14]
  Activity: < 50%
[15]
  Activity: < 50%
[16]
  Activity: < 50%
[17]
  Activity: < 50%
[18]
  Activity: < 50%
[19]
  Activity: < 50%
[20]
  Activity: < 50%
[21]
  Activity: < 50%
[22]
  Activity: < 50%
[23]
  Activity: < 50%
[24]
  Activity: < 50%
[25]
  Activity: < 50%
[26]
  Activity: < 50%
[27]
  Activity: < 50%
[28]
  Activity: < 50%
[29]
  Activity: < 50%
[30]
  Activity: < 50%
[31]
  Activity: < 50%
[32]
  Activity: < 50%

## CC(=O)N(Cc1ccccc1C(=O)O[11CH3])c1ccccc1Oc1ccccc1
[33]
  remaining at 0.5 h: 96.5%
[34]
  logD: 3.9
Translocator protein [35]
  Ki: 1.4 nM
Plasma [36]
  Drug uptake: 36.7%
Plasma [37]
  Drug uptake: 63.3%
Translocator protein [38]
  Ki: 0.0978 nM
[39]
  Ki: 0.254 nM
[40]
  fraction unbound: 0.0015
[41]
  remaining at 2.5 h: 99.9%
Plasma [42]
  Drug uptake: 3.4%
